Data set [1] relates to T47D. The data set can be described thus: Antiproliferative activity against human T47D cells after 48 hrs by MTT assay.
The next data set concerns the target T1, Estrogen receptor (Homo sapiens, UniProt P03372).
T1 sequence (P03372 whole entry): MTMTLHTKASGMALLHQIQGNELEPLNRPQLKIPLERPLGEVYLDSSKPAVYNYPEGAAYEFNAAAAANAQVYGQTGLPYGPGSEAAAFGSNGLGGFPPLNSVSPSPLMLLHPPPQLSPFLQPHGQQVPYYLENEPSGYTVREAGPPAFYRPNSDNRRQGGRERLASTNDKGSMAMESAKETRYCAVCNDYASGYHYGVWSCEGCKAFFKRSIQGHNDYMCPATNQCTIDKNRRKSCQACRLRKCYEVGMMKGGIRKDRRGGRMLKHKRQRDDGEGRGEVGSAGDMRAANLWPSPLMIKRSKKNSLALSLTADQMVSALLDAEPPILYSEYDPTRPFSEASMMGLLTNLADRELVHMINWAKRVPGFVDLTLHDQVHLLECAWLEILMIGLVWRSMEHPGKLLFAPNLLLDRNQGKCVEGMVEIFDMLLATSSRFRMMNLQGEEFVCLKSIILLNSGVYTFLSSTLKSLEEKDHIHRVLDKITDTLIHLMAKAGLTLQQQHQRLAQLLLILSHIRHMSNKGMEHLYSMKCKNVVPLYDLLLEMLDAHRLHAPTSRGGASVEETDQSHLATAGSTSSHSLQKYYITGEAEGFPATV
Nature of the data set: Displacement of Fluormone-tagged ES2 from human recombinant ERalpha after 2 hrs by fluorescence polarization assay.

A further data set relates to PBMC. Nature of the data set: Cytotoxicity against human PBMC assessed as reduction in cell viability at 100 uM after 48 hrs by MTT assay. In kind it is cell-based. In outline: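 PBMCs isolated from human whole blood after RBC lysis, kept in RPMI-1640 with 10% FBS at 37 °C, 5% CO2; about 10^4 cells/well. MTT read-out as for T47D: 48 h exposure in FBS-free medium, MTT 0.5 mg/ml for 4 h, acidified DMSO, absorbance 570/620 nm, viability versus control.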

The next data set deals with MCF7. Nature of the data set: Antiproliferative activity against human MCF7 cells. The data set is classed as functional.
Data set [2] deals with T2, Estrogen receptor (Homo sapiens) (UniProt P03372).
T2 sequence (whole entry): T1 sequence (P03372 whole entry)
The data set can be described thus: Displacement of Fluormone-tagged ES2 from human recombinant ERalpha up to 1000 nM after 2 hrs by fluorescence polarization assay. In outline: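 Fluorescence polarization competition: DMSO serial dilutions of compound mixed 1:1 with human recombinant ER-α/Fluormone complex, at least 2 h at room temperature protected from light; excitation 535 nm, emission 590 nm. Controls: buffer with 4% DMSO (maximum), oestradiol (minimum), free tracer. Percent inhibition fitted by nonlinear regression; IC50 = half displacement of bound ligand.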
(In fluorescence polarisation assays a small probe gives low polarisation when free and higher when bound to something large.)

Data set [3] in a line: Drug uptake in human T47D cell nucleus at 15 uM after 24 to 48 hrs by DAPI staining based confocal laser scanning microscopic method. The data set is classed as ADME, subcellular.
Data set [4] has as its target T2, Estrogen receptor (Homo sapiens). Nature of the data set: Binding affinity to ERalpha in human T47D cells assessed as downregulation of ERalpha mRNA level at 15 uM after 482 hrs by RT-PCR assay relative to control. In kind it is cell-based. The note with it: in the assay text read “48 hrs” for “482 hrs”. A digest of the protocol:
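T47D treated with 15 µM for 48 h; total RNA extracted with TRIzol, quality checked, converted to cDNA. ER-α amplified with gene-specific primers alongside GAPDH as loading control; products run on 1.2% agarose with EtBr and quantified by densitometry, normalised to GAPDH, relative to untreated cells; three independent experiments.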

The subject of data set [5] is T47D. Nature of the data set: Downregulation of ERalpha protein level in human T47D cells at 15 uM after 48 hrs by Western blot method relative to control. In kind it is functional. In outline:
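T47D cells grown in RPMI-1640 with 10% heat-inactivated FBS at 37 °C, 5% CO2, then exposed to 15 uM for 48 h. Lysis in modified RIPA (50 mM Tris-HCl pH 7.4, 1% NP-40, protease inhibitors); protein measured by Bradford. 50 ug run on 10% SDS-PAGE, then nitrocellulose. Rabbit anti-ER-alpha (HC-20) at 4 °C overnight, HRP secondary, ECL. Densitometry normalised to beta-actin versus untreated cells; three experiments.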
On the technique in general: In western blotting, separated proteins are transferred to a membrane and probed.

A short description of data set [6]: Drug uptake in human T47D cell plasma membrane at 15 uM after 24 hrs by DAPI staining based confocal laser scanning microscopic method. The data set is classed as ADME, cell membranes.
Data set [7] can be described thus: Drug uptake in human T47D cell cytosol at 15 uM after 24 hrs by DAPI staining based confocal laser scanning microscopic method. The data set is classed as ADME, subcellular.

pIC50: −log10 of the molar value. Active and inactive are the calls of the source. The rule behind the calls is not given here.

On to `Cc1c(-c2ccc(O)cc2)n(Cc2ccc(OCCN3CCCCCC3)cc2)c2ccc(O)cc12` [BAZEDOXIFENE], for which, in the data set with T47D [1], the negative logarithm of the IC50 (pIC50) – broadly, the negative decadic logarithm of the IC50, by convention in mol/L – is 4.78.

For the compound `CC1(C)CC(=O)C2=C(C1)OC1=C(C(=O)CCC1(C)C)C2c1cc2ccccc2n1Cc1ccccc1` (stereo unspecified), the negative-log IC50 (pIC50) in the data set with T47D [1] was 4.71; at Estrogen receptor, 6.23. Further, in the data set on PBMC, the Activity entry is “Non-Toxic”.

`CC/C(=C(\c1ccccc1)c1ccc(OCCN(C)C)cc1)c1ccccc1` [TAMOXIFEN] displayed an Activity in the data set on MCF7 of 10 µg/mL.

On to `Oc1nc(S)nc2c1C(c1cc3ccccc3n1Cc1ccccc1)c1c(O)nc(S)nc1O2`, for which the inhibition entry in data set [2] was “inactive”. Moreover, in the data set on PBMC, the Activity entry was “Non-Toxic”.

As to `CC1CC(=O)C2=C(C1)OC1=C(C(=O)CCC1)C2c1cc2ccccc2n1Cc1ccccc1` (stereo unspecified), the Drug uptake result is listed as “Not Active” in data set [3] and “Active” in data set [6]. For the same compound, the Activity in data set [4] is 29.7%; with T47D [5] it was 31.06%; in the data set with PBMC it was “Non-Toxic”. In addition, the pIC50 with T47D [1] is 4.75; on Estrogen receptor it was 7.78.

On to `CC1(C)CCC(=O)C2=C1OC1=C(C(=O)CCC1(C)C)C2c1cc2ccccc2n1Cc1ccccc1`, for which the inhibition result in data set [2] is “inactive”. In the data set on PBMC, the Activity entry was “Non-Toxic”.

Consider `CC1(C)CCC(=O)C2=C1OC1=C(C(=O)CCC1)C2c1cc2ccccc2n1Cc1ccccc1` (stereo unspecified), for which the Drug uptake entry in data set [3] is given as “Not Active”; in [7], “Active”. For the same compound, the Activity in data set [4] was 54.3%; in the data set on T47D [5] it was 32.18%; in the data set on PBMC, “Non-Toxic”. In addition, the values for the pIC50 with T47D [1] and on Estrogen receptor were 4.78 and 7.26, respectively.

For `CC1(C)CC(=O)C2C(C1)Oc1ccc3ccccc3c1C2c1ccc(O)cc1` (stereo unspecified), the Activity in the data set with MCF7 was determined as 6.7 µg/mL.

Regarding `CC1(C)CC(=O)C2=C(C1)OC1=C(C(=O)CCC1)C2c1cc2ccccc2n1Cc1ccccc1` (stereo unspecified), the results for the pIC50 in the data set with T47D [1] and on Estrogen receptor were 4.63 and 7.73, respectively. The Activity entry with PBMC is “Non-Toxic”.

For the compound `CC1(C)CC(=O)C2=C(C1)OC1=C(C(=O)CC(C)(C)C1)C2c1cc2ccccc2n1Cc1ccccc1`, the results for the negative logarithm of the IC50 (pIC50) with T47D [1] and at Estrogen receptor were 4.61 and 7.22, respectively. In the data set on PBMC, the Activity result is listed as “Non-Toxic”.

Consider `O=c1[nH]c2c(c(=O)[nH]1)C(c1cc3ccccc3n1Cc1ccccc1)c1c([nH]c(=O)[nH]c1=O)O2`, for which the negative-log IC50 (pIC50) with T47D [1] was 4.66; on Estrogen receptor it was 7.21. Also, in the data set on PBMC, the Activity entry is listed as “Non-Toxic”.

As to `O=C1CC(c2ccccc2)CC2=C1C(c1cc3ccccc3n1Cc1ccccc1)C1=C(CC(c3ccccc3)CC1=O)O2` (stereo unspecified), the inhibition result in [2] was “inactive”. The Activity entry in the data set on PBMC is recorded as “Non-Toxic”.

Consider `CC1CC(=O)C2=C(C1)OC1=C(C(=O)CC(C)(C)C1)C2c1cc2ccccc2n1Cc1ccccc1` (stereo unspecified), for which the pIC50 was 4.70 in the data set on T47D [1] and 7.57 at Estrogen receptor. The Activity result in the data set on PBMC is “Non-Toxic”.

Take `CC1CC(=O)C2=C(C1)OC1=C(C(=O)CC(C)C1)C2c1cc2ccccc2n1Cc1ccccc1` (stereo unspecified): the pIC50 on Estrogen receptor was 6.32. Also, the Activity entry in the data set on PBMC is recorded as “Non-Toxic”.

For `CC1CC(=O)C2=C(C1)OC1=C(C(=O)CCC1(C)C)C2c1cc2ccccc2n1Cc1ccccc1` (stereo unspecified), the pIC50 with T47D [1] is 4.68; on Estrogen receptor, 6.45. In addition, in the data set on PBMC, the Activity result is given as “Non-Toxic”.

For the compound `O=C1CCC2=C1C(c1cc3ccccc3n1Cc1ccccc1)C1=C(CCC1=O)O2`, the pIC50 with T47D [1] is 4.60; at Estrogen receptor, 7.29. Besides, the Activity entry in the data set on PBMC was “Non-Toxic”.

The values above are taken from ChEMBL document CHEMBL4184175, “Design, synthesis and biological evaluation of novel indole-xanthendione hybrids as selective estrogen receptor modulators” (Bioorg Med Chem, 2018).
